From PubChem BioAssay
Hits are enriched below; roughly 12% of the tested compounds scored in any of these assays.
Diaph act CS: diaphorase activation or chemical reduction counter-screen. Diaphorase/resazurin coupled assay, resorufin fluorescence, 16 min; stronger effect = higher value; 1 = vehicle wells, 0 = NADH-free wells. activation factor at 20 µM. 190,000 tested, 0.005% active. AID 1229;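 active = diaphorase activity raised at least twofold by the compound at 20 µM; inactive = activation factor below 2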
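Material: purified diaphorase enzyme from Clostridium kluyveri / Medium: HEPES pH 7.4 buffer with MgCl2 and Tween 20 / Schedule: enzyme reaction of 16 min at room temperature / Measured by: resorufin fluorescence, excitation 544 nm, emission 590 nm / Evaluation: rise in resorufin formation, marking diaphorase activation or chemical reduction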
WT yeast gro inh: growth inhibition of WT yeast, mitochondrial fusion screen; mitochondrial fusion phenotypic screen, WT strain; inhibition, % at 10 µM; 190,000 tested, 2.1% active; AID 1362; in the data active = inhibition above about 58%; tested in S. cerevisiae
KCC2 mod: modulators of human KCC2 chloride dependent transport. KCC2 cells, thallium flux FluoZin-2 fluorescence. Q9H2X9. 190,000 tested, 2.2% active. B-score of Tl+ flux slope (higher = more flux/activation; lower = inhibition) at 10 µM;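 active = thallium flux slope and its plate-corrected score both differing from the plate sample mean at a set confidence after two filtering rounds, in either direction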;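 note: slope of fluorescence scaled to starting intensity during 10 to 20 s after thallium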
Diaph inh CS: inhibits diaphorase or chemically oxidizes, flagging diaphorase assay artifacts. diaphorase resazurin-to-resorufin fluorescence, NADH, 16 min; bacterial (C. kluyveri) enzyme, not human. AID 1217. 190,000 tested, 0.69% active. inhibition, % at 20 µM;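 active = primary screen inhibition at 20 µM above a set limit, cut at about 50% in these data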;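 note: plate controls were DMSO with full reaction for no effect and wells lacking NADH for full effect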
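Assay system: diaphorase enzyme from Clostridium kluyveri. Quantity: enzyme working solution with 0.14 U/mL diaphorase. Schedule: reaction incubation of 16 min at room temperature. Technique: resorufin fluorescence, excitation 544 nm, emission 590 nm. Controls: No-NADH positive control and DMSO neutral control.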
ROMK mod: modulators of human ROMK potassium channel | P48048 | AID 1918 | 130,000 tested, 2% active | B-score at 10 µM | Tet-inducible ROMK, thallium flux fluorescence; actives lie on both sides;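 active = signal ratio slope over the read window, or its plate-corrected B-score, at least 3 SD from the plate mean, either direction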;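 note: B-score of the F/F0 ratio slope over 7 to 12 s after thallium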
Target sequence (P48048 whole entry, looked up): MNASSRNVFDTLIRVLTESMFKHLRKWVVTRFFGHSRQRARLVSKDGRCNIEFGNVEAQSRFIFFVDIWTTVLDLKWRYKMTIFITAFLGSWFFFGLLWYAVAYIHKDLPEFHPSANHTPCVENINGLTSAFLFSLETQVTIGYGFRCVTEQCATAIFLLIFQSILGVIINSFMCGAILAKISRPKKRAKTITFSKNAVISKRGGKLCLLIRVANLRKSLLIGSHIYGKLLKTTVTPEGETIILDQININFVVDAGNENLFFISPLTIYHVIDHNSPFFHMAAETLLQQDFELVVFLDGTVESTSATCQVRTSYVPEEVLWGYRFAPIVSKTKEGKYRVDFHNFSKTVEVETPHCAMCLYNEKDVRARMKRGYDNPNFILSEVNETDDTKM
Lmaj promast: inhibitors of Leishmania major promastigote growth; Leishmania major promastigotes, resazurin fluorescence viability; 200,000 tested, 9% active; inhibition, % at 10 µM; AID 1063; in the data active = inhibition above about 50%;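 note: promastigotes grown with compound for 44 hours at 28 °C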
ROMK hit retest: human ROMK channel modulation, retest confirmation; shares compounds with ROMK mod; ROMK thallium flux, fluorescence ratio; stronger effect = lower value; normalized thallium flux (F/F0 slope) at 10 µM; 3,000 tested, 54% active; AID 1917;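 active = Flux at 10 µM at least 3 SD below or above vehicle control mean in one or both replicates; inconclusive = no clear call, values can overlap the other calls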
* hit, by the source's call.

Screening CN(Cc1ccccc1)C(=O)CCC(=O)N(C)Cc1ccccc1 returned Diaph act CS 0.8, WT yeast gro inh -7, KCC2 mod -0.79, Diaph inh CS 15, ROMK mod 0.13 and Lmaj promast -5.
COc1ccc(CC(=O)N2CCCc3ccccc32)cc1 was read as Diaph act CS 1.1, WT yeast gro inh 5, KCC2 mod 0.38, Diaph inh CS -8, Lmaj promast -4 and ROMK hit retest 0.077.
For OCC(Cc1ccccc1)Nc1c2ccccc2nc2ccccc12 (stereo not given) the results were Diaph act CS 0.9, WT yeast gro inh -7, KCC2 mod -0.016, Diaph inh CS 6, ROMK mod -6.4*, Lmaj promast 27 and ROMK hit retest 0.041*.
`Cn1cc(CN2CCN(c3ccccc3)CC2)c2ccccc21` gave Diaph act CS 0.9, WT yeast gro inh 6, KCC2 mod 0.28, Diaph inh CS 11, ROMK mod -5.2*, Lmaj promast 9 and ROMK hit retest 0.056*.
Screening Cc1ccc(NC(=S)NNC(=O)c2ccccc2O)c(C)c1 returned Diaph act CS 0.9, WT yeast gro inh 26, KCC2 mod 2.6, Diaph inh CS 11, ROMK mod 2.9*, Lmaj promast -2 and ROMK hit retest 0.064*.
`COCCN(CCOC)C(=S)Nc1cc(S(=O)(=O)N(C)C)ccc1C` gave Diaph act CS 0.9, WT yeast gro inh -9, KCC2 mod -0.046, Diaph inh CS 6, ROMK mod 4.3*, Lmaj promast -3 and ROMK hit retest 0.082.
O=c1[nH]nc(-c2ccc(F)cc2)cc1Cc1ccc(F)cc1 was read as KCC2 mod -0.62 and ROMK mod -0.68.
N#C/C(=C\C1CC=CCC1)c1nc2ccccc2[nH]1 (stereo not given) was read as Diaph act CS 0.9, WT yeast gro inh -17, KCC2 mod -0.59, Diaph inh CS 15, ROMK mod -7*, Lmaj promast 95* and ROMK hit retest 0.045*.
Screening COCCCNc1ccc([N+](=O)[O-])cc1C(=O)Nc1cccc(C)n1 returned Diaph act CS 1, WT yeast gro inh -4, KCC2 mod -1.6, Diaph inh CS 1, ROMK mod -4.1*, Lmaj promast 11 and ROMK hit retest 0.045*.
`Cc1ccc(NC(=S)NNC(=S)NC2CCCCC2)cc1` gave Diaph act CS 1, WT yeast gro inh 12, KCC2 mod 0.063, Diaph inh CS -4 and Lmaj promast -2.
Cc1oc2c(c1C(=O)c1ccccc1)C(=O)C(=O)c1ccccc1-2 was read as Diaph act CS 0.4, WT yeast gro inh 84, KCC2 mod -1.8, Diaph inh CS 58*, Lmaj promast 100* and ROMK hit retest inconclusive.
CCCOc1ccc(Cc2c(Cl)nc(SC)nc2OC)cc1 was read as Diaph act CS 0.8, WT yeast gro inh 38, KCC2 mod -0.9, Diaph inh CS 16, ROMK mod 1.2 and Lmaj promast -3.
COc1cc(/C=C(/Sc2nnc(-c3ccc(F)cc3)o2)C(=O)O)ccc1OC(F)F was read as Diaph act CS 1, WT yeast gro inh 12, KCC2 mod -0.76, Diaph inh CS -4, ROMK mod -11*, Lmaj promast 38 and ROMK hit retest 0.077.
COc1cccc(OCCn2cccc2/C=C2/C(=N)N3OC(C)=CC3=NC2=O)c1 was read as Diaph act CS 0.8, WT yeast gro inh 21, KCC2 mod -1.2, Diaph inh CS 18, ROMK mod -3.3*, Lmaj promast 24 and ROMK hit retest 0.077.
`COc1ccccc1C1OC2=C(Nc3ccc([N+](=O)[O-])cc3N2)C1=O` (stereo not given) gave KCC2 mod -0.58.
Screening O=C(CN1C(=O)NC2(CCOc3ccccc32)C1=O)Nc1cccc(Cl)c1 (stereo not given) returned Diaph act CS 1, WT yeast gro inh -11, KCC2 mod 0.015, Diaph inh CS 3, ROMK mod 0.91 and Lmaj promast 12.
For CCOC(=O)C(NC(C)=O)C(=O)Nc1ccc(C(C)C)cc1 (stereo not given) the results were Diaph act CS 1, WT yeast gro inh -6, KCC2 mod -0.015, Diaph inh CS -2, ROMK mod -0.65 and Lmaj promast -3.
